Source: PubChem
Most compounds without a hit are left out; they make up all but 4% or so of the library.
OX1R antag-1 = human HCRTR1 antagonism | O43613 | CHO/OX1R cells, Fluo-8 calcium fluorescence, orexin A | inhibition, % at 5 µM | actives 0.43% (n = 330,000);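 active = inhibition above its plate's threshold, mean inhibition of all tested compounds on the plate plus 3 SD, cut at about 37% in these data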;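 note: 0% = orexin A challenge wells and 100% = SB-334867-A antagonist wells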
Target sequence (O43613 whole entry, looked up): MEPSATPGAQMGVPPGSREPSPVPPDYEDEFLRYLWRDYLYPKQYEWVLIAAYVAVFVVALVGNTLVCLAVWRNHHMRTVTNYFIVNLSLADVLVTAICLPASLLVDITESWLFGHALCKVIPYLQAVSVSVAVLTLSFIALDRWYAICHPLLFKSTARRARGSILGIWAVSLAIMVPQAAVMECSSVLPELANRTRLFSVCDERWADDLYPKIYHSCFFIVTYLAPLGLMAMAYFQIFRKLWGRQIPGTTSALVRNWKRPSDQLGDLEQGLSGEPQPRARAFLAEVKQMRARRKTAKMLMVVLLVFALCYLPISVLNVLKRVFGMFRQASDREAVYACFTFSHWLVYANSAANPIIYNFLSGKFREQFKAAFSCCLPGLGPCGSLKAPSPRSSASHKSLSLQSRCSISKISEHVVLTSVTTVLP
OX1R antag-2 = antagonists of human orexin 1 receptor (OX1R) | O43613 | OX1R-expressing cells, FRET antagonist read-out | inhibition, % at 6.6 µM | actives 1.8% (n = 330,000); in the data active = inhibition mostly above about 38%, no sharp cut-off; inactive = mostly below about 40%;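 note: 0% = agonist challenge alone and 100% = reference antagonist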
TAAR1 ag = human TAAR1 agonism. activation, % at 3 µM. Q96RJ0. actives 0.99% (n = 360,000). CHO RD-HGA16 TAAR1, Fluo-8 calcium fluorescence; vehicle wells 0%, saturating PEA agonist 100%;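 active = activation above the mean activation of all test compounds in the run plus 3 SD, cut at about 38% in these data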
Target sequence (Q96RJ0 whole entry, looked up): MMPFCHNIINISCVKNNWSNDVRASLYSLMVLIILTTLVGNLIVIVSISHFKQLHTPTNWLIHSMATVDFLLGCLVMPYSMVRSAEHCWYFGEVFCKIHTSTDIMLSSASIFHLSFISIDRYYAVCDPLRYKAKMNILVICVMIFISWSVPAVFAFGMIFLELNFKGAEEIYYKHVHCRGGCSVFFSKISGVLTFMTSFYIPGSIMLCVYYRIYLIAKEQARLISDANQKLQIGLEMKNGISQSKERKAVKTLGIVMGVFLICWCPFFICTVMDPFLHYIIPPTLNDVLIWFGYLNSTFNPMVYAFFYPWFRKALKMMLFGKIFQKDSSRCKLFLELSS
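Benchmarks: low control DMSO, high control PEA (EC100); System: CHO RD-HGA16 cells carrying human TAAR1 plus Gα16; Detection: Fluo-8 fluorescence, 5 s baseline then 140 s kinetic read; Schedule: 17-24 h plating, Fluo-8 75 min 37 °C, 30 min RT; Read-out basis: % activation from peak over basal fluorescence ratio, DMSO-to-PEA scaled.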
CHO parental Ca = counter-screen for OX1R antagonists: effect in parental CHO cells; actives 0.63% (n = 330,000); parental CHO-K1, ATP-induced calcium, Fluo-8 fluorescence; AID 463079; inhibition, % at 5.6 µM;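 active = inhibition above that plate's mean sample inhibition plus 3 SD, cut at about 26% in these data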;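 note: 0% = ATP-challenged DMSO wells and 100% = DMSO wells without ATP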
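Assay system: untransfected parental CHO cell line. Also added: ATP agonist challenge. Dosing: one dose, 5.6 µM nominal. Measured by: Fluo-8 fluorescence. Read-out: % inhibition. Benchmarks: ATP wells versus no-ATP DMSO wells. Repeats: no replicates.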
TAAR1 antag = human TAAR1 antagonism; AID 624466; inhibition, % at 3 µM; CHO RD-HGA16 TAAR1, Fluo-8 calcium fluorescence, antagonist; actives 1.5% (n = 360,000); Q96RJ0;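 active = inhibition above a per-plate cutoff, the mean inhibition of test compounds on that plate plus 3 SD, cut at about 49% in these data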;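 note: 0% = DMSO plus EC80 beta-PEA response and 100% = DMSO alone without agonist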
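Test system – hTAAR1-expressing CHO RD-HGA16 cells, Gα16-coupled · Reagent – β-PEA at EC80 concentration, post-compound challenge · Compound dosing – 3 µM, single point · Timing – 140 s kinetic read after compound, 140 s after agonist · Detection – Fluo-8 intracellular calcium dye fluorescence, real-time kinetic reads · Control set – DMSO and EC80 PEA controls · Repeats – n of 1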
TAAR1 ag confirm = human TAAR1 agonism, confirmed; shares compounds with TAAR1 ag; CHO RD-HGA16 TAAR1, Fluo-8 calcium fluorescence; scaled: DMSO 0%, maximal phenethylamine 100%; activation, % at 3 µM; actives 82% (n = 2,400); AID 651783;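 active = activation above a cutoff set at the run's mean compound activation plus 3 SD, cut at about 39% in these data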
Ga16 nonsel ag = nonselective agonist in parental cells, TAAR1 agonist counter-screen; actives 50% (n = 2,400); activation, % at 3 µM; CHO-Ga16 parental, Fluo-8 calcium fluorescence; normalized to maximal ATP response, DMSO zero; AID 651787; shares compounds with TAAR1 ag;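 active = activation above the run cutoff, the mean activation over all tested wells plus 3 SD, cut at about 12% in these data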;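 note: 0% = DMSO wells and 100% = maximal ATP response on the peak over basal ratio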
TAAR1 desens = TAAR1 response desensitization, agonist counter-screen. inhibition, % at 3 µM. actives 46% (n = 2,400). shares compounds with TAAR1 ag. CHO RD-HGA16 hTAAR1, Fluo-8 calcium, beta-PEA response inhibition;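 active = inhibition above the run cutoff, the mean inhibition of all test compounds plus 3 SD, cut at about 49% in these data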;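 note: beta-PEA stimulus applied at its EC80; loss of beta-PEA calcium signal after compound pretreatment read as receptor desensitization; 0% = DMSO with beta-PEA at EC80 and 100% = DMSO alone without agonist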
Ga16 antag count = nonselective Ga16 antagonism, counter-screen | shares compounds with TAAR1 ag | inhibition, % at 3 µM | CHO-Ga16 ATP-induced calcium, Fluo-8 fluorescence | actives 39% (n = 2,400);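 active = inhibition above the plate's mean compound inhibition plus 3 SD, computed per plate, cut at about 22% in these data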;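 note: 0% = EC80 ATP with DMSO and 100% = DMSO wells without ATP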
The depositor's hits bear a star; . = no result shown.

SMILES | OX1R antag-1 | OX1R antag-2 | TAAR1 ag | CHO parental Ca | TAAR1 antag | TAAR1 ag confirm | Ga16 nonsel ag | TAAR1 desens | Ga16 antag count
COC(=O)C1=C(C)N(Cc2ccccc2)C(=NCc2cccc(Cl)c2)N[C@H]1c1ccccc1 | 43 | 21 | . | 9 | . | . | . | . | .
CCCCc1cc(O)c(CCCC)c(O)c1 | 102* | 8 | 113* | 80* | 102* | 130* | 95* | 106* | 92*
COc1ccc(C(=O)CSc2n[nH]c(=O)[nH]c2=O)cc1 | -15 | 13 | 19 | 9 | 1 | . | . | . | .
COc1ccc(CCN2CC(=O)N3CCc4ccc(N5CCOCC5)cc4C3CC2=O)cc1OC (stereo not given) | . | . | 8 | . | -28 | . | . | . | .
C#CCNC(=O)C1=C[C@H](c2ccc3c(c2)OCO3)[C@@H](CCCO)[C@H](OCC)O1 | -12 | 17 | 4 | -17 | -12 | . | . | . | .
CCNc1ccc(C(=O)OCC(=O)NCc2ccc(C)cc2)cc1[N+](=O)[O-] | -23 | 21 | 0 | -16 | -2 | . | . | . | .
CCOC(=O)Cn1c2ccccc2c2nc3ccccc3nc21 | -12 | 15 | 11 | -8 | 6 | . | . | . | .
COc1ccc(CC(N)c2csc(NC(=O)c3cccc(OC(F)(F)F)c3)n2)cc1 (stereo not given) | . | . | 36 | . | 41 | . | . | . | .
CC(C)Cn1c(SCC(=O)N2CCc3ccccc3C2)nc(O)cc1=O | -6 | 12 | . | -3 | . | . | 4 | . | 2
CCN(CC)c1ccc(/C=N/NC(=O)c2ccco2)cc1 | 4 | 40 | 4 | -8 | 13 | . | . | . | .
CC(NC(=O)Cc1ccc(-c2ccccc2)cc1)c1ccccc1 (stereo not given) | 3 | 52 | 60* | 13 | 22 | 17 | 18* | 7 | 9
COCCNc1ncnc2c1ncn2[C@H]1CN(CCc2ccccc2)C[C@@H](CO)O1 | . | . | 46* | . | -22 | 48* | 0 | 13 | 6
Cc1cc(/C=C(\C#N)C(=O)Nc2ccc(F)cc2)c(C)n1-c1ccc(N2CCOCC2)c([N+](=O)[O-])c1 | -21 | 10 | 69* | -7 | 21 | 24 | 10 | 31 | 28*
Oc1ccc(C=NCCc2ccccc2)cc1 | 0 | -5 | . | 4 | . | . | 0 | . | -4
O=C1/C(=C/c2ccc(O)c(O)c2)Oc2cc(O)ccc21 | 14 | 24 | 4 | 15 | -7 | . | . | . | .
CCN(CC)c1ccc(C(=O)NNC(=O)CCNC(=O)c2ccccc2)cc1 | 16 | 15 | 6 | -14 | 2 | . | . | . | .
Cn1c(C(=O)OCC(=O)NCCc2ccccc2)cc2sccc21 | -21 | 19 | 98* | 4 | 48 | 10 | 1 | 4 | 1
CC1(C(=O)O)CCCN1C(=O)c1ccccc1OC(F)(F)F (stereo not given) | . | . | -1 | . | -1 | . | . | . | .
C=CCN=C1NC(c2cccc(F)c2)C(C(=O)OC)=C(C)N1Cc1cccc(C(F)(F)F)c1 (stereo not given) | . | . | 107* | . | 92* | 89* | 55* | 92* | 73*
CCCn1c(=O)n(CC(=O)NCC2CCCO2)c(=O)c2c3c(sc21)COC(C)(C)C3 (stereo not given) | -5 | 23 | 0 | -12 | -4 | . | . | . | .
COc1ccc(/C=C/c2cc[n+](C(=O)Cc3ccccc3)cc2)cc1 | -10 | 73* | 47* | -1 | -8 | 70* | 3 | 30 | 9
Nc1ccc2c3c(cccc13)C(=O)N(c1ccccc1)C2=O | . | . | 403* | . | 85* | 176* | 147* | 53* | 50*
CC(C)(C)c1ccc(C(=O)NC(=S)NNC(=O)COc2ccccc2)cc1 | -17 | -5 | 124* | -12 | 67* | 124* | 101* | 100* | 81*
CCc1ccc(C(=O)NCc2ccc(Cl)cc2)cc1 | -15 | 15 | 65* | 5 | 33 | 2 | 21* | 8 | 15
CCn1cc(CCC(=O)Nc2ccc(Oc3cccnc3)cc2)c2ccccc21 | . | . | 0 | . | 23 | . | . | . | .
SMILES | OX1R antag-1 | OX1R antag-2 | TAAR1 ag | CHO parental Ca | TAAR1 antag | TAAR1 ag confirm | Ga16 nonsel ag | TAAR1 desens | Ga16 antag count
Cc1ccc(-c2csc(NC(=O)CN3CCOCC3)n2)cc1 | -19 | 12 | 0 | -7 | -8 | . | . | . | .
c1ccc2c(Cn3ccnc3)c[nH]c2c1 | -5 | 4 | 54* | 3 | 13 | 71* | 4 | 36 | 7
COc1ncnc2c1ncn2CCCNCC(C)c1ccccc1 (stereo not given) | . | . | 65* | . | 47 | 81* | 0 | 50* | 4
CC(C)(C)c1ccc(C2(C)NC(=O)N(CC(=O)c3ccc[nH]3)C2=O)cc1 (stereo not given) | -10 | 3 | 56* | -11 | -13 | 35 | 13* | 22 | 18
O=c1[nH]c2ccc(NC(=S)Nc3ccc(Cl)cc3)cc2[nH]1 | 1 | 34 | 53* | -6 | 8 | 58* | 11 | 34 | 29*
COC(=O)c1ccc(COc2ccc(-c3nn[nH]n3)cc2)cc1 | 17 | -1 | 51* | -7 | 17 | 16 | 11 | 10 | 7
CC1(c2ccc(OC(F)F)cc2)NC(=O)N(CC(=O)Nc2ccc(F)cc2)C1=O (stereo not given) | 23 | 10 | 78* | 15 | 33 | 107* | 47* | 78* | 46*
Cc1cc(C(=O)CN2C(=O)C(=O)N(Cc3ccco3)C2=O)c(C)n1CCc1ccc(F)cc1 | -6 | 20 | 48* | 4 | 7 | 88* | 9 | 43 | 12
Cc1ccc(C)n1-c1cc([N+](=O)[O-])ccc1-n1ccnc1 | -11 | 16 | 2 | -25 | -18 | . | . | . | .
O=C(Cn1cc([N+](=O)[O-])ccc1=O)NCC(=O)Nc1ccc(F)c(F)c1F | -6 | 16 | 21 | -12 | -15 | . | . | . | .
CCCOc1ccc(C(=O)NNC(=S)NC(=O)c2ccccc2)cc1 | 78* | 0 | 161* | 56* | 106* | 147* | 117* | 106* | 95*
Cc1sc(NC(=O)c2ccco2)c(C(c2cccnc2)N2CCC(C)CC2)c1C (stereo not given) | 4 | 1 | 62* | -26 | 27 | 54* | 22* | 38 | 23*
CC(Oc1cccc2ccccc12)C(=O)N/N=C/c1cccnc1 (stereo not given) | -3 | 12 | 4 | -7 | -13 | . | . | . | .
